# Source: PubChem (several laboratories)
# A selection: hits, their analogues and other compounds. The true share with any hit is near 3.8%.
# Lipid droplet: modulators of hepatic lipid droplet formation. AML12 mouse hepatocytes, oleate lipid droplets, BODIPY imaging. inhibition, % at 6.5 µM. actives 0.4% (n = 240,000). AID 1656;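 active means lipid droplet intensity inhibited by at least 50%, with more than 500 cells counted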
#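 Test system: AML12 mouse liver cells; schedule: overnight exposure; technique: high-content imaging of BODIPY-stained droplets and DAPI nuclei; read-out: % inhibition of corrected integrated BODIPY droplet signal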
# NS3 helicase inh: inhibitors of Hepatitis C virus NS3 helicase | NS3 helicase DNA unwinding, Cy5 molecular beacon fluorescence | inhibition, % at 10.9 µM | actives 0.56% (n = 290,000) | AID 1800;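 active means inhibition above the mean of all tested compounds plus 3 SD, set per campaign, cut at about 35% in these data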;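 further: 0% = DMSO wells and 100% = thioflavine S control wells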
#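 Compound dosing – single dose, 10.9 µM nominal final, DMSO 0.8% final · System – NS3 helicase fragment of HCV · Buffer or medium – MOPS pH 6.5, MgCl2, DTT, Tween20, BSA · Signal – Cy5 beacon fluorescence read at start and 1 h · Also added – annealed dual-labelled DNA beacon duplex, ATP-started · Schedule – 1 h at 25 °C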
# HSF1 inh: HSF1 inhibition. NIH3T3-HGL HSE-luciferase, MG132-induced, luminescence 8 h; active compounds read low. AID 2098. actives 0.77% (n = 300,000). activity change, negative = inhibition, % at 7.5 µM (by protocol);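 active means more than half of replicate wells show activity change below -50%, luminescence cut by over half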;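 further: luciferase reports HSF-1 transcriptional activity via heat shock element; 0% = median of DMSO wells and -100% = zero luminescence signal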
# HSP90 inh: blocks HSP90-mediated luciferase refolding in reticulocyte lysate; actives 0.91% (n = 290,000); Rabbit reticulocyte lysate, luciferase refolding luminescence, 3 h; inhibition, % at 5.6 µM;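 active means inhibition above the screen-wide mean plus 3 SD, computed separately per campaign, cut at about 16% in these data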;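 further: 0% = DMSO wells and 100% = 60 µM geldanamycin wells; inhibitors lower the luminescence because luciferase stays unfolded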
# HSF1 activator: increases HSF-1 driven luciferase reporter signal; NIH3T3-HGL HSF-1 luciferase reporter, MG132, 8 h; 100% = twice DMSO control signal; activation, % at 9 µM; AID 504408; actives 1.7% (n = 300,000);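 active means mean replicate activation of at least 50% with a set share of replicates each reaching 50%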;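 further: 0% = median of the neutral control wells and 100% = twice that signal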
# HSP90 confirm: confirmation of HSP90 inhibitors. rabbit reticulocyte lysate, luciferase refolding luminescence, 3 h. shares compounds with HSP90 inh. AID 1846. actives 64% (n = 2,300). inhibition, % at 5.9 µM; in the data active means inhibition above about 18%;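 further: 0% = vehicle wells and 100% = reference inhibitor wells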
# FLuc counter: firefly luciferase inhibition, HSP90 counter-screen. shares compounds with HSP90 inh. purified native firefly luciferase, luminescence. inhibition, % at 5.9 µM. actives 48% (n = 2,300). AID 1847;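 active means inhibition above the mean inhibition of all tested sample wells plus 3 SD, cut at about 10% in these data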;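 further: 0% = DMSO with luciferase and 100% = wells lacking luciferase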
# Target sequence (P08659 whole entry, looked up): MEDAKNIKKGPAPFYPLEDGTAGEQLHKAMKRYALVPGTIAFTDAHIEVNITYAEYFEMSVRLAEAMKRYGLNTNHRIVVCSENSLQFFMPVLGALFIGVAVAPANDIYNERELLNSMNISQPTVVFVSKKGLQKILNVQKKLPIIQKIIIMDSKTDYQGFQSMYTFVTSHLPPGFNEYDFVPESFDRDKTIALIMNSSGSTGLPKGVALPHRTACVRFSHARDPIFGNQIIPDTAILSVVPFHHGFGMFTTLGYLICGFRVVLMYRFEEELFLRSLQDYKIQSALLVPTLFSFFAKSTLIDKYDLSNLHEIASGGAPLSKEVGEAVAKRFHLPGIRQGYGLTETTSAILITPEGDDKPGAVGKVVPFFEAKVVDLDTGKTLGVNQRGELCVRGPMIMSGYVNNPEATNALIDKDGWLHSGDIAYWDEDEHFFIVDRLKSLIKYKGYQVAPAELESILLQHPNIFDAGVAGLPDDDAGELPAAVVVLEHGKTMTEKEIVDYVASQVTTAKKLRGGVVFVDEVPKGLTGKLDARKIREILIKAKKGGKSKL
# NS3 hel confirm: HCV NS3 helicase inhibition, confirmation assay | shares compounds with NS3 helicase inh | NS3 helicase DNA unwinding, Cy5 molecular beacon fluorescence | inhibition, % at 10.9 µM | actives 31% (n = 1,600);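 active means inhibition above the mean of all tested compounds plus 3 SD, cutoff set per campaign, cut at about 36% in these data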
# DNA FID counter: counter-screen for HCV NS3 helicase inhibitors: DNA intercalator displacement; inhibition, % at 7.9 µM; actives 4% (n = 1,600); DNA fluorescent intercalator displacement, fluorescence; shares compounds with NS3 helicase inh; in the data active means inhibition above about 37%;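 further: 0% = vehicle and 100% = reference compound; higher means more displacement of ethidium bromide from the DNA hairpin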
# The depositor's hits bear a star; . = not tested or not shown.
SMILES,Lipid droplet,NS3 helicase inh,HSF1 inh,HSP90 inh,HSF1 activator,HSP90 confirm,FLuc counter,NS3 hel confirm,DNA FID counter
CCc1ccc(NC(=O)c2ccc(NC3=NC4CS(=O)(=O)CC4S3)cc2)cc1 (centres undefined),19,-2,-4,-1,2,.,.,.,.
O=C(O)CCNc1ccc(NCCC(=O)O)c2c1C(=O)c1ccccc1C2=O,-12,60*,-5,10,-24,.,.,35,4
C/[N+]([O-])=C\c1cccc(OCCN2CCN(c3ncc(C(F)(F)F)cc3Cl)CC2)c1,.,2,-3,1,3,.,.,.,.
O=C(NC1CC1)C1CCN(c2nc3ccccc3s2)CC1,8,2,14,2,29,.,.,.,.
Cn1c(=O)c2c(nc(Br)n2C/C=N/NC(N)=S)n(C)c1=O,1,10,0,1,2,.,.,.,.
C/C(=N\NC(=O)c1cc2ccccc2cc1O)c1ccc(C)o1,7,47*,45,0,25,.,.,10,-9
CSc1ccc(/C=N/Nc2cccc(C(=O)O)c2)cc1,-2,38*,.,25*,.,86*,84*,76*,-5
CN1C(=O)Nc2cccc3cccc1c23,28,42*,10,21*,5,0,-4,-12,6
CC(C)(C)c1ccc(S(=O)(=O)NCC(=O)N2CCN(Cc3ccccc3)CC2)cc1,4,-6,8,-3,14,.,.,.,.
Fc1cccc(Cl)c1C1Nc2cccc3cccc(c23)N1,-9,45*,-4,19*,0,-2,-5,-20,31
O=C(Nc1nnc(SCC(=O)N2CCCCC2)s1)c1ccc(F)cc1F,-4,1,6,51*,27,0,-25,.,.
COc1cc(/C=N/Nc2nncn2N)ccc1OCc1c(C)no[n+]1[O-],-4,-12,32,6,41,.,.,.,.
C=CCN=c1scc(-c2ccco2)n1/N=C/c1ccc(O)c(O)c1O,0,40*,9,17*,10,25*,-22,-2,14
Cc1ccc(S(=O)(=O)NC(=NCC(=O)O)c2ccc(F)cc2)cc1,20,-4,-4,2,-6,.,.,.,.
CC1CCc2nc(NC(=O)C3COc4ccccc4O3)sc2C1 (centres undefined),-4,-5,-71*,57*,-75,72*,66*,.,.
O=C(NC(=S)Nc1ccc(-c2ccc(CO)o2)cc1)c1cccs1,-13,37*,7,24*,31,5,-13,40*,13
COc1ccc(NC(=O)c2ccccc2NS(=O)(=O)c2ccc(CNC(C)=O)cc2)c(OC)c1,18,-1,-5,-1,7,.,.,.,.
COc1ccc2cc([C@H](C)C(=O)N(C)Cc3ccccc3N3CCCC3)ccc2c1,.,-12,4,4,-6,.,.,.,.
CCN(CC)c1ccc2nc3c4ccccc4c(=O)cc-3oc2c1,26,71*,-63*,47*,-68,48*,32*,101*,4
O=C(Nc1ccc(Cl)cc1)Nn1cnnc1,.,7,0,1,6,.,.,.,.
COc1ccc2cc(-c3cc(C(=O)O)c4ccccc4n3)ccc2c1,.,40*,0,28*,26,64*,38*,45*,-6
COc1ccccc1NC(=O)CN1C(=O)CC(C)S(=O)(=O)c2ccccc21 (centres undefined),-2,4,-4,1,-13,.,.,.,.
CSc1ccc(/C=N/n2c(COc3ccccc3)n[nH]c2=S)cc1,17,28,1,0,-2,.,.,.,.
COc1cc(/C=N/N(C)c2ccccc2)cc(Cl)c1O,-11,-10,-9,-1,-6,.,.,.,.
CC(C)(C)c1ccc(C(=O)Nc2ccc(CC(=O)O)cc2)o1,2,1,-59*,22*,-64,23*,-30,.,.
